Results collected from several papers.
Each line is one published result; the experiments were not run side by side.
Target: Serine/threonine-protein kinase TAO3 (TAOK3, Homo sapiens, UniProt Q9H2K8)
One construct used (Q9H2K8 1-898): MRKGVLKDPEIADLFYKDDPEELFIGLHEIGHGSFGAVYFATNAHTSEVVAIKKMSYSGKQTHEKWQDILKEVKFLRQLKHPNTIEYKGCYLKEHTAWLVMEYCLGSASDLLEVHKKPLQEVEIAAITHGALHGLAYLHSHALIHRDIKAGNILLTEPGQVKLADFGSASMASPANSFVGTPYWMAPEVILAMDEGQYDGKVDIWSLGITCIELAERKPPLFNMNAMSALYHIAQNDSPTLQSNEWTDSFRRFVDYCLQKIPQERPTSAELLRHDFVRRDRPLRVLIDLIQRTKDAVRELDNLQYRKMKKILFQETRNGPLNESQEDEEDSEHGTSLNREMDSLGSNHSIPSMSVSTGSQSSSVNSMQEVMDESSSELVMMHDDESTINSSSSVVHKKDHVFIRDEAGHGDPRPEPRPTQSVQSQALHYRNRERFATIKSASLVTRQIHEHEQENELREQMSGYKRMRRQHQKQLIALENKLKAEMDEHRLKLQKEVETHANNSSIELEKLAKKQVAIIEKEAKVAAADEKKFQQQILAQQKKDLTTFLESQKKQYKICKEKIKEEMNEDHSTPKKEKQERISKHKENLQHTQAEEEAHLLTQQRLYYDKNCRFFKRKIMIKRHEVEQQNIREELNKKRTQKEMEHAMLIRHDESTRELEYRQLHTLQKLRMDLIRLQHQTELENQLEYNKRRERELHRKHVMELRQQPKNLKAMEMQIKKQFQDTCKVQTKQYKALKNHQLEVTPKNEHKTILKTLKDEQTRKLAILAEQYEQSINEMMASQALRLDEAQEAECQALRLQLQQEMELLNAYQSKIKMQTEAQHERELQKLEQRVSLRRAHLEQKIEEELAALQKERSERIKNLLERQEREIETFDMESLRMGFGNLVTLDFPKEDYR

SMILES	observed	technique	tested at	remaining binding
Cn1cc(Cl)c2c(Oc3c(F)cc(Nc4cc(Cl)nc(N)n4)cc3F)ccnc21	cell-free assay	competition with immobilised ligand	0.1 µM	100%
C=CC(=O)N1CCC(C(=O)NCC(=O)N2CCN(c3nc(-c4cnc(N)nc4C(F)F)nc(N4CCOCC4)n3)CC2)CC1	binding	competition with immobilised ligand	1 µM	77%
Nc1ncc2c(n1)-c1c([nH]c3ccc(C#CC4CC4)cc13)CCCC2	binding	competition with immobilised ligand	1 µM	89%
O=C(c1ccc(Nc2ncc(Cl)c(-c3ccc(Cl)s3)n2)cc1)N1CCC(N2CCCC2)CC1	binding	competition with immobilised ligand	1 µM	49%
Cc1cc(NC(=O)c2cccc(S(F)(F)(F)(F)F)c2)cc(-n2ccn3nc(-c4cccnc4)cc23)c1	cell-free assay	competition with immobilised ligand	1 µM	100%
COc1cnc(Nc2cccc(S(N)(=O)=O)c2)nc1N1CCN(c2ccccc2)C(=O)C1	binding	competition with immobilised ligand	1 µM	93%
CC1CCCN1c1nccc(-c2cnn3ncccc23)n1 (stereo not shown)	binding		1 µM	48%
CCC(=O)N[C@H]1CC[C@@H](C(=O)N(C)c2ccc(-c3nc4ccccc4o3)cc2)C1	cell-free assay	competition with immobilised ligand	1 µM	70%
COc1cnc(Nc2cccc(S(N)(=O)=O)c2)nc1N1CCN(c2ccccc2)CC1	binding	competition with immobilised ligand	1 µM	85%
COc1ccnn2ncc(-c3ccnc(N(C)C)n3)c12	binding		1 µM	82%
O=C(NCCCN1CCOCC1)c1ccc(Nc2ncc(Cl)c(-c3ccc(Cl)s3)n2)cc1	binding	competition with immobilised ligand	1 µM	49%
F[C@@H]1CCN(c2nccc(-c3cnn4ncccc34)n2)C1	binding		1 µM	55%
FC(F)(F)Oc1cccc(-c2cnc3ccc(-c4ccncc4)nn23)c1	binding	competition with immobilised ligand	5 µM	72%
O=C(Nc1c[nH]nc1C(=O)NC1CCNCC1)c1cc(F)cc(F)c1	binding	competition with immobilised ligand	1 µM	70%
CN(CCCC(F)(F)F)c1nccc(-c2cnn3ncccc23)n1	binding		1 µM	61%
CN1CCN(c2cnc3c(C4CCN(C(=O)c5ccc(OC(F)(F)F)cc5N)CC4)ncnc3c2)CC1	cell-free assay	competition with immobilised ligand	1 µM	100%
N[C@@H]1CCN(c2nccc(-c3cnn4ncccc34)n2)C1	binding		1 µM	100%
Cn1nc(C(F)(F)F)cc1-c1cnc(N2CCc3cc(S(=O)(=O)Nc4c(F)cc(Cl)cc4F)cc(N4CCCC4=O)c32)nc1	cell-free assay	competition with immobilised ligand	1 µM	93%
C[C@@H]1CCN(c2nccc(-c3cnn4ncccc34)n2)C1	binding		1 µM	90%
Cc1cnc(Nc2ccc(C(=O)N3CCC(N4CCCC4)CC3)cc2)nc1-c1cc2ccccc2s1	binding	competition with immobilised ligand	1 µM	77%
CNCc1ccccc1-c1csc([C@@H](C)Nc2nc(C)nc3cc(OC)c(OC)cc23)c1	cell-free assay	competition with immobilised ligand	1 µM	83%
CN(c1nccc(-c2cnn3ncccc23)n1)C1CC1	binding		1 µM	54%
